Source: ChEMBL document CHEMBL2057149 (J Med Chem, 2012)
Activity calls are given as the source filed them. The calls are words filed in the database; no cut-off is given here.

Key:
[1] = molecular target: Fibroblast growth factor 2 (Homo sapiens, UniProt P09038); test: Binding affinity to FGF-2 by surface plasmon resonance assay
How it was run: (§1)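 Solution-affinity SPR on heparin-coated CM4 chips. FGF-1 measured in HBS-EP (10 mM HEPES pH 7.4, 150 mM NaCl, 3.0 mM EDTA, 0.005% polysorbate 20); FGF-2 measured in HBS-EP with 300 mM NaCl. Kd is the average of at least duplicate measurements ± SD.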

HMVEC [2] = test: Antiangiogenic activity in FGF1-stimulated HMVEC cells after 72 hrs by CellTiter assay; format: functional, cell-based; conditions: Homo sapiens
HMVEC [3] = test: Antiangiogenic activity in FGF2-stimulated HMVEC cells after 72 hrs by CellTiter assay; format: functional, cell-based; conditions: Homo sapiens
HMVEC [4] = test: Antiangiogenic activity in VEGF-stimulated HMVEC cells after 72 hrs by CellTiter assay; format: functional, cell-based; conditions: Homo sapiens
HUVEC [5] = test: Antiangiogenic activity in HUVEC cells assessed as inhibition of tube formation at 10 uM after 18 hrs by matrigel assay; format: functional; conditions: Homo sapiens
How it was run: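 HUVECs (passage 4 or 5, 70–80% confluent) suspended at 4 × 10⁵/mL in EGM2 with all supplements except heparin, mixed 1:1 with compound (final 10, 50 or 100 μM) in triplicate. Plated on growth factor-reduced Matrigel for 18 h. Branching nodes joining ≥3 tubules counted manually by phase-contrast microscopy. Reported as % inhibition versus untreated cells.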

Aorta [6] = test: Antiangiogenic activity in Sprague-Dawley rat aorta assessed as inhibition of tube formation dosed daily at 10 uM measured up to 8 days by matrigel assay; format: functional
How it was run: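 Aortas from 6–10-week Sprague–Dawley rats were cut into 1 mm rings, bisected and embedded in Matrigel. Cultured in EBM-2 with 2% FCS and supplements except heparin, without exogenous growth factors. Compound was usually given at two concentrations within 1–50 μM from 10 mM PBS stocks, replenished every 48 h. Microvessels were scored 0–5 up to 8 days by two independent investigators.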

HUVEC [7] = test: Antiangiogenic activity in HUVEC cells assessed as inhibition of tube formation after 18 hrs by matrigel assay; format: functional, cell-based; conditions: Homo sapiens
How it was run: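 HUVECs at passage 4–5 (70–80% confluent) resuspended at 4 × 10⁵/mL in EGM2 with all supplements except heparin. Cells mixed with compound to final 10, 50 or 100 μM and plated in triplicate on growth-factor-reduced Matrigel for 18 h. Branching nodes joining three or more tubules counted by phase-contrast microscopy; percent inhibition versus untreated cells.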

Aorta [8] = test: Antiangiogenic activity in Sprague-Dawley rat aorta assessed as inhibition of tube formation measured up to 8 days by matrigel assay; format: functional, tissue-based; conditions: 192 h
How it was run: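 Aortas from 6–10-week Sprague–Dawley rats cut into 1 mm rings, bisected and embedded in Matrigel. Cultured in EBM-2 with 2% FCS, supplements but no heparin and no added growth factor. Compound usually given at two concentrations within 1–50 μM (10 mM PBS stock), medium renewed every 48 h. Microvessels scored 0–5 up to 8 days by two independent observers.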

Aorta [9] = test: Cytotoxicity against Sprague-Dawley rat aorta assessed as VEGF-induced microvessel formation measured 6 days post compound treatment grown on fresh medium containing VEGF; format: tissue-based; conditions: 144 h
How it was run: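 Viability check on rat aortic ring cultures: after compound exposure, compound/medium withdrawn on day 6 or 7 and replaced with complete medium containing VEGF (typically 10 ng/mL) for up to 7 further days. Renewed microvessel sprouting taken as evidence of viable tissue.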

Rattus norvegicus = test: Elimination half life in Sprague-Dawley rat at 10 mg/kg, sc using [3H]-labeled compound administered as three bolus doses at 96 hrs interval; format: ADME, organism-based; set-up: dose 10 mg/kg, route subcutaneous; conditions: in vivo
Plasma [10] = test: Anticoagulant activity in pooled human plasma assessed as activated partial thromboplastin time at 0.1 mg/ml; format: ADME, cell-free
How it was run: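 APTT of pooled normal human plasma measured with compound at 0–100 μg/mL in PBS on a ball coagulameter, using unfractionated heparin as the reference. Normal range 26–36 s; coefficient of variation 2% at 36 s and 5–7% at 90 s or above. Values are the mean of two determinations.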

Plasma [11] = test: Anticoagulant activity in pooled human plasma assessed as prolongation of the recalcification time at 0.1 mg/ml by Heptest assay; format: ADME, cell-free
How it was run: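 Heptest clotting time in pooled normal human plasma; normal range 13–20 s. Values are the mean of two determinations.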

[12] = molecular target: Vascular endothelial growth factor A (Homo sapiens) (UniProt P15692); test: Binding affinity to VEGF by surface plasmon resonance assay
[13] = molecular target: Fibroblast growth factor 1 (Homo sapiens, UniProt P05230); test: Binding affinity to FGF-1 by surface plasmon resonance assay; how it was run: as §1
Chain of Fibroblast growth factor 1 (P05230 whole entry): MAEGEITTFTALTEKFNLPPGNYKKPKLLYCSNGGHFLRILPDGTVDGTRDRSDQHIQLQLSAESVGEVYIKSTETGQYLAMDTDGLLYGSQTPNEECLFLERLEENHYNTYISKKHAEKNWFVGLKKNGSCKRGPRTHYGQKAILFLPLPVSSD

Heparanase = molecular target: T1, Heparanase (Homo sapiens, UniProt Q9Y251); test: Inhibition of human recombinant heparanase after 2 to 24 hrs by WST1 dye based fondaparinux assay
T1 sequence (Q9Y251 whole entry): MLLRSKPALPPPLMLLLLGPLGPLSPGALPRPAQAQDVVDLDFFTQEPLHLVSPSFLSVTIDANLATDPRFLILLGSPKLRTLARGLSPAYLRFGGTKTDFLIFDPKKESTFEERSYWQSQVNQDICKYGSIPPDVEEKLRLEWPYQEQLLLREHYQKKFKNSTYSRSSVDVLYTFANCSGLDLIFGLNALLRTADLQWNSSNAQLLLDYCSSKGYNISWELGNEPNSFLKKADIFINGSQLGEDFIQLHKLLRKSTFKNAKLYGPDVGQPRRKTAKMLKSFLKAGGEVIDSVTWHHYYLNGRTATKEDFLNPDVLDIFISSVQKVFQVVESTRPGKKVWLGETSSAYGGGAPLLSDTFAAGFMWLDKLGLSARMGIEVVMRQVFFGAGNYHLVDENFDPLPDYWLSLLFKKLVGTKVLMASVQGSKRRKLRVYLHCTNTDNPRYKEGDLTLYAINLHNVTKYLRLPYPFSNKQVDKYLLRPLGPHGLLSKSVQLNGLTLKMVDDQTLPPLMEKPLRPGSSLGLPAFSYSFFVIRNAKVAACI

HUVEC [14] = test: Antiangiogenic activity in FGF1-stimulated HUVEC cells after 72 hrs by CellTiter assay; format: functional, cell-based; conditions: Homo sapiens
HUVEC [15] = test: Antiangiogenic activity in FGF2-stimulated HUVEC cells after 72 hrs by CellTiter assay; format: functional, cell-based; conditions: Homo sapiens
HUVEC [16] = test: Antiangiogenic activity in VEGF-stimulated HUVEC cells after 72 hrs by CellTiter assay; format: functional, cell-based; conditions: Homo sapiens

Chain of Fibroblast growth factor 2 (P09038 143-288 limits assumed): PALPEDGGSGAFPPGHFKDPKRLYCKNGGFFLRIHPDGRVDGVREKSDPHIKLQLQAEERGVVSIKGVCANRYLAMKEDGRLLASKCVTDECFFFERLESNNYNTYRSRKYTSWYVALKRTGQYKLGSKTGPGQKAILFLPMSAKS

| SMILES | Kd [1] [nM] | Activity (HMVEC [2]) | Activity (HMVEC [3]) | Activity (HMVEC [4]) | inhibition at 10 µM (HUVEC [5]) [%] | inhibition (INH) (Aorta [6]) [%] | IC50 (HUVEC [7]) [nM] | IC50 (Aorta [8]) [nM] | Activity (Aorta [9]) | beta t1/2 (Rattus norvegicus) [h] | APTT (Plasma [10]) [s] | Time (Plasma [11]) [s] | Kd [12] [nM] | Kd [13] [nM] | Ki (Heparanase) [nM] | IC50 (HUVEC [14]) [nM] | IC50 (HUVEC [15]) [nM] | IC50 (HUVEC [16]) [nM] |
| --- | --- | --- | --- | --- | --- | --- | --- | --- | --- | --- | --- | --- | --- | --- | --- | --- | --- | --- |
| CC(C)CCC[C@@H](C)[C@H]1CC[C@H]2[C@@H]3CC[C@H]4C[C@@H](O[C@@H]5O[C@H](COS(=O)(=O)[O-])[C@@H](O[C@H]6O[C@H](COS(=O)(=O)[O-])[C@@H](O[C@H]7O[C@H](COS(=O)(=O)[O-])[C@@H](O[C@H]8O[C@H](COS(=O)(=O)[O-])[C@@H](OS(=O)(=O)[O-])[C@H](OS(=O)(=O)[O-])[C@H]8OS(=O)(=O)[O-])[C@H](OS(=O)(=O)[O-])[C@H]7OS(=O)(=O)[O-])[C@H](OS(=O)(=O)[O-])[C@H]6OS(=O)(=O)[O-])[C@H](OS(=O)(=O)[O-])[C@H]5OS(=O)(=O)[O-])CC[C@]4(C)[C@H]3CC[C@]12C.[Na+].[Na+].[Na+].[Na+].[Na+].[Na+].[Na+].[Na+].[Na+].[Na+].[Na+].[Na+].[Na+] | 390 | Active | Active | Active | > 80 | >80 | 2000 | 1100 | Non-toxic | > 50 | 71.9 | 28.6 | 28.9 |  |  |  |  |  |
| CC(C)CCC[C@@H](C)[C@H]1CC[C@H]2[C@@H]3CC[C@H]4C[C@@H](O[C@H]5O[C@H](COS(=O)(=O)[O-])[C@@H](OS(=O)(=O)[O-])[C@H](OS(=O)(=O)[O-])[C@@H]5O[C@H]5O[C@H](COS(=O)(=O)[O-])[C@@H](OS(=O)(=O)[O-])[C@H](O[C@H]6O[C@H](COS(=O)(=O)[O-])[C@@H](OS(=O)(=O)[O-])[C@H](O[C@H]7O[C@H](COS(=O)(=O)[O-])[C@@H](OS(=O)(=O)[O-])[C@H](OS(=O)(=O)[O-])[C@@H]7OS(=O)(=O)[O-])[C@@H]6OS(=O)(=O)[O-])[C@@H]5OS(=O)(=O)[O-])CC[C@]4(C)[C@H]3CC[C@]12C.[Na+].[Na+].[Na+].[Na+].[Na+].[Na+].[Na+].[Na+].[Na+].[Na+].[Na+].[Na+].[Na+] | 160 | Active | Active | Active | > 80 | >80 |  |  |  |  | 94 | 28 | 22 | 0.6 | 5.8 | 1290 | 800 | 1200 |
| CC(C)CCC[C@@H](C)[C@H]1CC[C@H]2[C@@H]3CC[C@H]4C[C@@H](OCc5cn([C@@H]6O[C@H](COS(=O)(=O)[O-])[C@@H](O[C@H]7O[C@H](COS(=O)(=O)[O-])[C@@H](O[C@H]8O[C@H](COS(=O)(=O)[O-])[C@@H](O[C@H]9O[C@H](COS(=O)(=O)[O-])[C@@H](OS(=O)(=O)[O-])[C@H](OS(=O)(=O)[O-])[C@H]9OS(=O)(=O)[O-])[C@H](OS(=O)(=O)[O-])[C@H]8OS(=O)(=O)[O-])[C@H](OS(=O)(=O)[O-])[C@H]7OS(=O)(=O)[O-])[C@H](OS(=O)(=O)[O-])[C@H]6OS(=O)(=O)[O-])nn5)CC[C@]4(C)[C@H]3CC[C@]12C.[Na+].[Na+].[Na+].[Na+].[Na+].[Na+].[Na+].[Na+].[Na+].[Na+].[Na+].[Na+].[Na+] | 390 | Active | Active | Active |  | >80 |  |  |  |  | 104 | 45.5 | 95 | 9.7 | 3.7 | 2300 | 640 | 2200 |
